A short description of data set [1]: Cmax in mouse plasma at 60 mg/kg, po. Type of data set: ADME, organism-based. Also on record: dose 60 mg/kg, route po.
Data set [2] is described as follows: Tmax in mouse plasma at 10 mg/kg, sc. Type of data set: ADME, organism-based.
A short description of data set [3]: Aqueous stability of the compound at pH 1.2 assessed as compound decomposition measured after 24 hrs by HPLC analysis. Type of data set: physicochemical. The following applies: aqueous solution, read-out: Drug degradation. The method, boiled down: (§1)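 Compounds at 10 μg/mL in Japanese Pharmacopoeia 17th ed. disintegration-test fluids (first fluid pH 1.2, second fluid pH 6.8), with 10% DMSO if needed, held at 37 °C. HPLC run at start and at 24 h. Decomposition derived from peak areas as residual content.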

Data set [4] can be described thus: Aqueous stability of the compound at pH 6.8 assessed as compound decomposition measured after 24 hrs by HPLC analysis. Type of data set: physicochemical. Conditions: aqueous solution, read-out: Drug degradation. The gist of the method:
as §1

Data set [5] is described as follows: Cmax in mouse plasma at 10 mg/kg, sc. Type of data set: ADME, organism-based. Also on record: dose 10 mg/kg, route sc.
Data set [6] in a line: Tmax in mouse plasma at 60 mg/kg, po. Type of data set: ADME, organism-based.
Data set [7] in a line: MRT in mouse plasma at 60 mg/kg, po. Type of data set: ADME, organism-based.
Data set [8] is described as follows: MRT in mouse plasma at 10 mg/kg, sc. Type of data set: ADME, organism-based.
A further data set relates to Mus musculus. As to the kind of experiment: In vivo inhibition of entero-peptidase in mouse assessed as increase in fecal protein content at 60 mg/kg, po. Type of data set: functional, organism-based. The method, boiled down:
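HFD-fed male mice (D12079B diet, 14–21 weeks old) dosed orally at 60 mg/kg, with 0.5% methylcellulose as vehicle. Whole feces collected overnight and fecal protein output determined.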

Data set [9] in a line: Oral bioavailability in non-fasted Sprague-Dawley rat plasma at 1 mg/kg administered as cassette dose by LC/MS/MS analysis. Type of data set: ADME, organism-based. Conditions: in vivo, BLD = below limit of detection. The method, boiled down:
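Non-fasted SD rats given cassette oral dose of 1 mg/kg, suspended in 0.5% methylcellulose. Plasma obtained from collected blood; compound measured by LC–MS/MS.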

Data set [10] concerns Rattus norvegicus. Kind of data set: Anti-obesity activity in diet-induced obese F344/Jcl rat model assessed as increase in fecal protein output at 1 to 10 mg/kg, po measured on day 28. Conditions: dose 1-10 mg/kg, time 28.0 day. Type of data set: functional, organism-based. The gist of the method: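 Male DIO F344/Jcl rats on HFD D12451 (45 kcal % fat), n = 6 per group. Oral dosing at 1, 3 or 10 mg/kg in 0.5% methylcellulose vehicle for 4 weeks from 36 weeks of age. Fecal protein output measured; mean ± SD; statistics vs vehicle.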

For data set [11], the system named is Rattus norvegicus. As to the kind of experiment: Anti-obesity activity in diet-induced obese F344/Jcl rat model assessed as reduction in food intake at 1 to 10 mg/kg, po administered for 28 days. Type of data set: functional, organism-based. The following applies: dose 1-10 mg/kg, time 28.0 day. The gist of the method: (§2)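 Male DIO F344/Jcl rats fed HFD D12451 (45 kcal % fat, 20 kcal % protein, 35 kcal % carbohydrate) from six weeks of age. Oral dosing in 0.5% methylcellulose vehicle starts at 36 weeks of age and continues 4 weeks. Body weight recorded every 1–4 days. n = 6 per group; mean ± SD; Dunnett's t-test or one-tailed Williams' test vs vehicle.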

The test system of data set [12] is Rattus norvegicus. As to the kind of experiment: Anti-obesity activity in diet-induced obese F344/Jcl rat model assessed as body weight loss administered orally for 28 days measured every 4 days. Type of data set: functional, organism-based. The following applies: route po, time 4.0 weeks, DDE = dose-dependent effect. The method, boiled down:
as §2

The nature of data set [13]: Permeability of the compound at pH 7.4 by PAMPA. Conditions: read-out: permeability. Type of data set: ADME. For orientation: In PAMPA a lipid-coated filter parts donor from acceptor wells.
Data set [14] is described as follows: Permeability of the compound at pH 5.0 by PAMPA. Type of data set: ADME. The following applies: read-out: permeability.
For data set [15], the target named is Enteropeptidase (Homo sapiens) (UniProt P98073). As to the kind of experiment: Inhibition of human recombinant Enteropeptidase assessed as inhibition based on initial velocity using 5FAM-Abu-Gly-Asp -Asp-Asp -Lys-Ile-Val-Gly-Gly-Lys-(CPQ2)-Lys-Lys-NH2 as substrate by fluorescence based plate reader method. Conditions: TDE = time-dependent effect. The gist of the method:
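Human recombinant enzyme prepared as a 24 mU/mL solution in 50 mM tricine pH 8.0, 0.01% Tween 20, 10 mM CaCl2. Compound in DMSO/buffer mixed with 2.1 μM substrate solution; enzyme added to start the reaction at room temperature. Fluorescence (ex 485/em 535 nm) read at 6 min. Inhibition taken relative to no-compound and no-enzyme controls. IC50 with 95% CI.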

Calls of active or inactive are those of the source. The calls are words filed in the database; no cut-off is given here. Where only a bound is given, the exact number is not on record here.

Enteropeptidase (Homo sapiens), sequence (P98073 2-784 limits assumed): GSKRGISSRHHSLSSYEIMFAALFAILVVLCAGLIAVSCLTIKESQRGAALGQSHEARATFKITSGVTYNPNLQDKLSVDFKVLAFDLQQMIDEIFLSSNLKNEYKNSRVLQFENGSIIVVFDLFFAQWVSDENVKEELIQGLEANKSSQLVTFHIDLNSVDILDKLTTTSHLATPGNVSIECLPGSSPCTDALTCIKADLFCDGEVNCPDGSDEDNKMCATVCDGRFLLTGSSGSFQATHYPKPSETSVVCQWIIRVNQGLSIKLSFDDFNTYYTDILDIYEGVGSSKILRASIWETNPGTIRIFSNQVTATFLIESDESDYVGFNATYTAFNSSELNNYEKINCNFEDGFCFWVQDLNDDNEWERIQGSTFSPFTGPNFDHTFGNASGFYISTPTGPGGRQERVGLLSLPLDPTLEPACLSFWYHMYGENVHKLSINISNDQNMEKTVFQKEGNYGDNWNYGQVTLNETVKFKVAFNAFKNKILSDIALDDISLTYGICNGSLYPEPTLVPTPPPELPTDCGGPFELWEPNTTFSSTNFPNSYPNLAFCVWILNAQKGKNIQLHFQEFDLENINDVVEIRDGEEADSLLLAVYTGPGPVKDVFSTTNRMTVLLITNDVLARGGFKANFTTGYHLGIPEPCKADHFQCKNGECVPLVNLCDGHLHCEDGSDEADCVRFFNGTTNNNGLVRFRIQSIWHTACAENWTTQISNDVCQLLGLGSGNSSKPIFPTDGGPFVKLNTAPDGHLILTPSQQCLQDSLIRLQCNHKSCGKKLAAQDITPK
Enteropeptidase (Homo sapiens), sequence (P98073 785-1019 limits assumed): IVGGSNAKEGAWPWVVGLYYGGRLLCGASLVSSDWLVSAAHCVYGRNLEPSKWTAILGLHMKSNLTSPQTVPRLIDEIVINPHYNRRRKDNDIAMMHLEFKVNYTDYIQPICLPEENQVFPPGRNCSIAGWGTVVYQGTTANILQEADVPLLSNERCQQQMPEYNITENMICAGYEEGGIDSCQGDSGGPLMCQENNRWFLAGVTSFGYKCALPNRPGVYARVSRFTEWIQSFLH

One may read the Cmax as the peak of the concentration-time curve. As a reminder, the Tmax is the time at which the peak concentration occurs. By MRT is commonly meant a mean duration of stay, worked out from the concentration-time curve. With `Cl.N=C(N)Nc1ccc(C(=O)Oc2ccc(CC(=O)N[C@@H](CC(=O)O)C(=O)O)cc2)cc1`, the results for the Cmax in data set [1] and in [5] were 1360 ng/mL and 13400 ng/mL, respectively. For the same molecule, the Tmax stood at 0.5 h in data set [2] and 1.67 h in data set [6]. Further, the results for the degraded at 24 h in data set [3] and in data set [4] were 2.5% and 5%, respectively. In addition, the results for the MRT in [7] and in data set [8] were 5.07 h and 0.98 h, respectively. Moreover, the inhibition result in the data set with Mus musculus is “Active”.
As to `N=C(N)Nc1ccc(C(=O)Oc2cccc(CC(=O)N[C@@H](CC(=O)O)C(=O)O)c2)cc1`, the degraded at 24 h in data set [3] was 2.8%; in data set [4], 5.8%.
In the case of `N=C(N)Nc1ccc(C(=O)Oc2cccc(C3=NO[C@](CC(=O)O)(C(=O)O)C3)c2)cc1`, in [9], the F result is listed as “Bld”. Moreover, the outcome in the data set on Rattus norvegicus [10] and in the data set with Rattus norvegicus [11] was Active. Further, in the data set with Rattus norvegicus [12], the Activity result was “Dde”.
`CS(=O)(=O)O.N=C(N)Nc1ccc(C(=O)Oc2ccccc2)cc1`: the Papp in [13] and in [14] was less than 0.2 ×10⁻⁶ cm/s in each case. The inhibition entry in data set [15] is “Tde”.
For the molecule `N=C(N)Nc1ccc(C(=O)Oc2cccc(C(=O)N[C@@H](CC(=O)O)C(=O)O)c2)cc1`, the figures for the degraded at 24 h in data set [3] and in data set [4] were 3.9% and 8.6%, respectively.
Turning to `N=C(N)Nc1ccc(C(=O)Oc2ccc(CC(=O)NCC(=O)O)cc2)cc1.O=C(O)C(F)(F)F`, the Papp in data set [13] and in [14] was 0.2 ×10⁻⁶ cm/s throughout. The inhibition result in data set [15] was “Tde”.

For the origin of these results see ChEMBL document CHEMBL5126593, “Design, Synthesis, and Biological Evaluation of a Novel Series of 4-Guanidinobenzoate Derivatives as Enteropeptidase Inhibitors with Low Systemic Exposure for the Treatment of Obesity” (J Med Chem, 2022).
